# Source: PubChem BioAssay
# TMEM16A inh: inhibitors of mouse TMEM16A calcium-activated chloride channel | HEK293 TMEM16A/YFP iodide influx fluorescence, ionomycin | normalized B-score (activity score, 25-100; higher = stronger inhibition) at 10 µM | actives 1.2% (n = 310,000) | Q8BHY3;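 active = ratio plate-corrected score three or more library SD toward inhibition, starting fluorescence score within five deviations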;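 note: score derived from kinetic fluorescence span divided by baseline fluorescence per well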
# MC4R barr agon: human MC4R agonism via beta-arrestin | P32245 | U2OS MC4R beta-arrestin complementation, luminescence; percent of melanotan II response, DMSO zero | activation, % at 8.9 µM | actives 0.98% (n = 360,000);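 active = activation above a per-plate cutoff, the mean activation of sample wells on that plate plus 3 SD, cut at about 8% in these data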
# MC4R antagonist: blocks human MC4R cAMP signaling. P32245. MC4R-expressing cells, MTII-stimulated cAMP, LANCE TR-FRET. inhibition, % at 6.5 µM. actives 0.48% (n = 360,000);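 active = inhibition above its plate's cutoff, the mean of tested wells on that plate plus 3 SD, cut at about 29% in these data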;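 note: 0% = Melanotan II alone and 100% = Melanotan II plus saturating MCL0020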
#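 system = U2OS cells with stable human MC4R expression | also added = Melanotan II challenge after compound preincubation | dosing = one concentration, 6.5 µM nominal | incubation = compound 30 min, challenge 1 h, detection 1 h | measured by = TR-FRET with Eu-cAMP and labeled anti-cAMP, 671 nm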
# HTR2A ag: activates the mouse 5-HT2A serotonin receptor. activation, % at 7.6 µM. CHO-K1 mHTR2A beta-arrestin complementation, luminescence; percent of 30 µM serotonin response. actives 0.66% (n = 360,000). P35363. AID 624169;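 active = activation above a run cutoff, the mean activation of all tested compounds plus 3 SD, cut at about 14% in these data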;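 note: 0% = plate median of compound wells and 100% = 30 µM serotonin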
# ANO1 activ: mouse TMEM16A channel activation, primary screen | B-score at 10 µM | Q8BHY3 | actives 0.3% (n = 340,000) | AID 623877 | HEK293 TMEM16A/YFP-H148Q/I152L, iodide quench fluorescence; stronger effect = lower value;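 active = fluorescence-ratio B-score plate-corrected deviation score at least 3 library SD below zero, with starting fluorescence score within 5 deviations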;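 note: channel opened by trigger with iodide after compound preincubation; score built on the fluorescence ratio of max minus min over baseline; more negative score means more quench and so TMEM16A activation or potentiation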
# MIN6 prolif: inducers of beta-cell replication in MIN6 cells; MIN6 cells proliferation, ATPlite luminescence, 48 h; cells starved in 0.2% serum; 100% = growth in 10% serum; actives 0.29% (n = 330,000); proliferation, % at 10 µM;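 active = compounds whose signal lies at least 3.5 SD above the mean of all wells on their plate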;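 note: 0% = DMSO-treated cells in low-serum medium and 100% = 10% serum control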
# MOR ag counter: activates human mu opioid receptor in HTR2A counterscreen; shares compounds with HTR2A ag; U2OS OPRM1 beta-arrestin PathHunter, luminescence; DMSO 0%, DAMGO 9.3 µM 100%; activation, % at 9.3 µM; actives 5.3% (n = 2,300); AID 624380;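 active = mean activation above the mean of DMSO-only wells plus 3 SD, cut at about 0.5% in these data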
# m5-HT2A ag conf: confirmation of mouse HTR2A serotonin receptor agonists; shares compounds with HTR2A ag; CHO-K1 PathHunter beta-arrestin recruitment, luminescence; DMSO 0%, 30 µM serotonin 100%; activation, % at 7.6 µM; actives 19% (n = 2,300);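 active = mean activation across triplicates above the hit threshold derived in the original primary screen, cut at about 15% in these data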
# Active calls of the source: *; i = inactive; nt = no result shown; ! = not active in a repeat. Sampled rows, rich in hits. Any-hit rate of the full collection: about 3.4%.
SMILES,TMEM16A inh,MC4R barr agon,MC4R antagonist,HTR2A ag,ANO1 activ,MIN6 prolif,MOR ag counter,m5-HT2A ag conf
COc1cccc(N2CCN(Cc3nc(N)nc(N4CCCc5ccccc54)n3)CC2)c1,i,4,2,17*,i,-3,0,42*
CCCNC(=O)c1ccc(Cn2cc(-c3ccc(OC)cc3)nc2C(C)N)cc1 (centres undefined),i,0,-1,3,i,-3,nt,nt
CCN(CC(=O)Nc1c(F)cccc1F)C(=O)C1COc2ccccc2O1 (centres undefined),nt,0,15,3,i,3,nt,nt
O=C(NC1CCCC1)C(c1ccco1)N1CCC(O)(c2ccc(Cl)cc2)CC1 (centres undefined),nt,nt,nt,-3,nt,nt,nt,nt
COc1ccccc1NS(=O)(=O)c1ccc(C)c(C(=O)NCC(c2cccs2)N2CCOCC2)c1 (centres undefined),nt,0,2,19*,i,nt,0,-1
Cc1ccnc(NC(=O)c2cccc(NC(=O)CC3SC(N4CCCCC4)=NC3=O)c2)c1 (centres undefined),nt,-4,0,15*,-38*,0,0,-1
CC1CCCCC1NC(=O)COC(=O)c1cccn1C (centres undefined),nt,-2,0,15*,i,6,0,-5
CC1(C)CC(=O)C/C(=N\NC(=S)NCc2ccccc2)C1,i,-2,4,17*,i,-3,-1,-5
CCOC(=O)C1CCN(S(=O)(=O)c2ccc(OC)c(C(=O)N3CCCCC3)c2)CC1,i,-1,-4,4,i,0,nt,nt
COc1ccc(CCC(=O)OCC(=O)c2c(N)n(CC(C)C)c(=O)n(C)c2=O)cc1,i,-2,6,17*,-5.4*,-7,0,-1
COc1ccc(C2=CC(=O)C[C@H](CN3C(=O)c4ccccc4C3=O)N(C(=O)OC(C)(C)C)O2)cc1,nt,1,2,15*,nt,nt,-1,-5
CCCCNC(=O)C1(C)CCCCN1C(=O)c1ccc2c(c1)CCO2 (centres undefined),nt,1,-2,18*,nt,nt,0,1
COc1ccccc1OCC(=O)Nc1cc(Cl)ccc1N1CCCCC1,nt,0,6,-7,i,-8,nt,nt
O=S(=O)(Nc1nc2ccccc2nc1N1CCc2ccccc2C1)c1ccc(Br)cc1,i,2,-2,0,i,nt,nt,nt
CC(C)c1ccccc1-n1cc[nH]c1=S,i,-2,2,0,i,1,nt,nt
CCOc1ccccc1C1C(C(=O)Nc2ccccc2OC)=C(C)Nc2nc(CCCO)nn21 (centres undefined),i,0,-11,30*,i,-1,-1,-3
COc1cc2c(c(OC)c1OC)-c1ccc(N(C)CC(OC)OC)c(=O)cc1[C@@H](NC(C)=O)CC2,i,-1,-13,25*,i,-4,-1,-4
CCn1c(C2CC(=O)N(Cc3ccccc3)C2)nc2ccccc21 (centres undefined),i,0,2,41*,i,2,0,-4
O=C(CCN1CCN(c2ccccc2)CC1)N/N=C/c1ccccc1OC(F)F,i,5,-10,17*,i,1,0,50*
O=C(OCC(=O)N1CCN(c2ccccc2)CC1)c1nc(Cl)ccc1Cl,i,-6,1,-7,i,-3,nt,nt
Cc1cccc(C)c1OCc1cc(C(=O)N2CCCC2c2nonc2C)no1 (centres undefined),i,1,-1,14*,i,-2,0,4
Cc1cc2oc(=O)cc(CN3CCOCC3)c2c(C)c1Cl,i,1,0,-1,i,2,nt,nt
